Tested on: HEK-293T
Assay: Multiplex assay against HEK293T
Format: toxicity, cell-based
Conditions: human
Method in brief: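 At seeding, live cells were stained with Hoechst33342, BioTracker Green Microtubule Cytoskeleton Dye, MitoTracker Red and Annexin V Alexa Fluor 680. After compound addition they were imaged on a CQ1 microscope at 37°C and 5% CO2, and CellPathfinder machine-learning gating sorted them into Hoechst high-intensity objects or normal cells, with normal cells further split into healthy, pyknosed or fragmented nuclei and pyknosed cells into mitotic or apoptotic. Tubulin, mitochondrial-mass and membrane-permeability phenotypes are given as per cents of cells with healthy nuclei.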

[1] = 12 h, 1 µM, compound concentration 1 uM, replicate 1
[2] = 12 h, 1 µM, compound concentration 1 uM, replicate 2
[3] = 12 h, 10 µM, compound concentration 10 uM, replicate 1
[4] = 12 h, 10 µM, compound concentration 10 uM, replicate 2
[5] = 24 h, 1 µM, compound concentration 1 uM, replicate 1
[6] = 24 h, 1 µM, compound concentration 1 uM, replicate 2
[7] = 24 h, 10 µM, compound concentration 10 uM, replicate 1
[8] = 24 h, 10 µM, compound concentration 10 uM, replicate 2
[9] = 48 h, 1 µM, compound concentration 1 uM, replicate 1
[10] = 48 h, 1 µM, compound concentration 1 uM, replicate 2
[11] = 48 h, 10 µM, compound concentration 10 uM, replicate 1
[12] = 48 h, 10 µM, compound concentration 10 uM, replicate 2

## C[C@H]1[C@H]2CC[C@H]3[C@@H]4CC=C5C[C@@H](N(C)C)CC[C@]5(C)[C@H]4CC[C@]23CN1C [CONESSINE]
[1]
  Population Apoptotic (%): 35%
  Population Fragmented Nuclei (%): 5%
  Population Healthy Nuclei (%): 78%
  Population Hoechst High Intensity Objects (%): 6%
  Population Membrane Permeable-Phenotype (%): 0%
  Population Mitochondria Different-Phenotype (%): 39%
  Population Mitotic Cells (%): 65%
  Population Normal (%): 93%
  Population Pyknosed Nuclei (%): 16%
  Population Tubulin-Different-Phenotype (%): 26%
  Total Cell Count: 400
[2]
  Population Apoptotic (%): 48%
  Population Fragmented Nuclei (%): 4%
  Population Healthy Nuclei (%): 85%
  Population Hoechst High Intensity Objects (%): 8%
  Population Mitochondria Different-Phenotype (%): 58%
  Population Mitotic Cells (%): 51%
  Population Normal (%): 91%
  Population Pyknosed Nuclei (%): 10%
  Population Tubulin-Different-Phenotype (%): 22%
  Total Cell Count: 356
[3]
  Population Apoptotic (%): 35%
  Population Fragmented Nuclei (%): 6%
  Population Healthy Nuclei (%): 77%
  Population Hoechst High Intensity Objects (%): 6%
  Population Membrane Permeable-Phenotype (%): 1%
  Population Mitochondria Different-Phenotype (%): 56%
  Population Mitotic Cells (%): 65%
  Population Normal (%): 93%
  Population Pyknosed Nuclei (%): 15%
  Population Tubulin-Different-Phenotype (%): 38%
  Total Cell Count: 419
[4]
  Population Apoptotic (%): 59%
  Population Fragmented Nuclei (%): 7%
  Population Healthy Nuclei (%): 78%
  Population Hoechst High Intensity Objects (%): 9%
  Population Membrane Permeable-Phenotype (%): 0%
  Population Mitochondria Different-Phenotype (%): 62%
  Population Mitotic Cells (%): 40%
  Population Normal (%): 90%
  Population Pyknosed Nuclei (%): 14%
  Population Tubulin-Different-Phenotype (%): 30%
  Total Cell Count: 384
[5]
  Population Apoptotic (%): 26%
  Population Fragmented Nuclei (%): 9%
  Population Healthy Nuclei (%): 80%
  Population Hoechst High Intensity Objects (%): 5%
  Population Membrane Permeable-Phenotype (%): 1%
  Population Mitochondria Different-Phenotype (%): 22%
  Population Mitotic Cells (%): 73%
  Population Normal (%): 94%
  Population Pyknosed Nuclei (%): 10%
  Population Tubulin-Different-Phenotype (%): 17%
  Total Cell Count: 514
[6]
  Population Apoptotic (%): 25%
  Population Fragmented Nuclei (%): 8%
  Population Healthy Nuclei (%): 81%
  Population Hoechst High Intensity Objects (%): 4%
  Population Membrane Permeable-Phenotype (%): 0%
  Population Mitochondria Different-Phenotype (%): 34%
  Population Mitotic Cells (%): 75%
  Population Normal (%): 95%
  Population Tubulin-Different-Phenotype (%): 16%
  Total Cell Count: 484
[7]
  Population Apoptotic (%): 27%
  Population Fragmented Nuclei (%): 9%
  Population Healthy Nuclei (%): 79%
  Population Hoechst High Intensity Objects (%): 6%
  Population Membrane Permeable-Phenotype (%): 1%
  Population Mitochondria Different-Phenotype (%): 38%
  Population Mitotic Cells (%): 72%
  Population Normal (%): 93%
  Population Pyknosed Nuclei (%): 11%
  Population Tubulin-Different-Phenotype (%): 28%
  Total Cell Count: 572
[8]
  Population Apoptotic (%): 47%
  Population Healthy Nuclei (%): 82%
  Population Hoechst High Intensity Objects (%): 9%
  Population Membrane Permeable-Phenotype (%): 0%
  Population Mitochondria Different-Phenotype (%): 43%
  Population Mitotic Cells (%): 52%
  Population Normal (%): 90%
  Population Pyknosed Nuclei (%): 7%
  Population Tubulin-Different-Phenotype (%): 24%
  Total Cell Count: 474
[9]
  Population Apoptotic (%): 30%
  Population Fragmented Nuclei (%): 9%
  Population Healthy Nuclei (%): 82%
  Population Hoechst High Intensity Objects (%): 2%
  Population Membrane Permeable-Phenotype (%): 1%
  Population Mitochondria Different-Phenotype (%): 18%
  Population Mitotic Cells (%): 69%
  Population Normal (%): 97%
  Population Pyknosed Nuclei (%): 7%
  Population Tubulin-Different-Phenotype (%): 12%
  Total Cell Count: 735
[10]
  Population Apoptotic (%): 36%
  Population Fragmented Nuclei (%): 10%
  Population Healthy Nuclei (%): 83%
  Population Hoechst High Intensity Objects (%): 4%
  Population Mitochondria Different-Phenotype (%): 20%
  Population Mitotic Cells (%): 63%
  Population Normal (%): 95%
  Population Pyknosed Nuclei (%): 5%
  Population Tubulin-Different-Phenotype (%): 11%
  Total Cell Count: 630
[11]
  Population Apoptotic (%): 27%
  Population Fragmented Nuclei (%): 14%
  Population Healthy Nuclei (%): 78%
  Population Hoechst High Intensity Objects (%): 4%
  Population Membrane Permeable-Phenotype (%): 1%
  Population Mitochondria Different-Phenotype (%): 23%
  Population Mitotic Cells (%): 72%
  Population Normal (%): 95%
  Population Pyknosed Nuclei (%): 6%
  Population Tubulin-Different-Phenotype (%): 15%
  Total Cell Count: 767
[12]
  Population Apoptotic (%): 36%
  Population Fragmented Nuclei (%): 10%
  Population Healthy Nuclei (%): 81%
  Population Hoechst High Intensity Objects (%): 5%
  Population Membrane Permeable-Phenotype (%): 0%
  Population Mitochondria Different-Phenotype (%): 32%
  Population Mitotic Cells (%): 63%
  Population Normal (%): 94%
  Population Pyknosed Nuclei (%): 7%
  Population Tubulin-Different-Phenotype (%): 17%
  Total Cell Count: 618
